These results are taken from ChEMBL document CHEMBL1157157, “N-Aroyl-3,5-bis(benzylidene)-4-piperidones: a novel class of antimycobacterial agents” (Bioorg Med Chem, 2008).

SMILES strings stand for the structures. Values after ≈ are worked out from the molar mass of the structure shown.

In data set [1] the test system is Mycobacterium tuberculosis. The data set is described as follows: Antimycobacterial activity against Mycobacterium tuberculosis H37Rv by broth microdilution assay. The data set is classed as functional. In outline: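 M. tuberculosis H37Rv (ATCC 27294) grown in BACTEC 12B medium, broth microdilution. MIC taken as the lowest concentration giving a 90% reduction in fluorescence relative to controls. Rifampin served as reference drug.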
A general note: Broth dilution looks for growth in wells or tubes with falling amounts of substance.

Data set [2] relates to Mus musculus. The data set is described as follows: Neurotoxicity in mouse at 100 mg/kg after 4 hrs. Format: toxicity, organism-based. The settings on record: in vivo. On the set-up: dose 100 mg/kg. A digest of the protocol:
(§1)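 Mice dosed intraperitoneally at 30, 100 and 300 mg/kg; 1a and 1b given as hydrochloride salts. Observed 0.5 and 4 h after dosing. Value is number of animals showing neurological deficit over number dosed. Deaths also recorded.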

Data set [3] concerns Mycobacterium tuberculosis. Briefly: Antimycobacterial activity against Mycobacterium tuberculosis H37Rv at 12.5 ug/ml by broth microdilution assay. Format: functional. In outline: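 Primary screen against M. tuberculosis H37Rv (ATCC 27294) at a single concentration of 12.5 µg/mL in BACTEC 12B medium by broth microdilution. Growth inhibition expressed as % relative to controls. Hydrochloride salt used where applicable.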

The nature of data set [4]: Lipophilicity, log P of the compound. Format: physicochemical. The settings on record: octanol/water. In outline:
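log P calculated with ACD algorithm and database statistics; not measured experimentally.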

Data set [5] concerns Mus musculus. Briefly: Neurotoxicity in mouse at 300 mg/kg after 4 hrs. The data set is classed as toxicity, organism-based. On the set-up: dose 300 mg/kg. Particulars: in vivo. A digest of the protocol:
as §1

Data set [6] deals with Mus musculus. The data set is described as follows: Neurotoxicity in mouse at 100 mg/kg after 0.5 hrs. Format: toxicity, organism-based. On the set-up: dose 100 mg/kg. Particulars: in vivo. A digest of the protocol:
as §1

The test system of data set [7] is Mus musculus. Briefly: Neurotoxicity in mouse at 300 mg/kg after 0.5 hrs. Format: toxicity, organism-based. On the set-up: dose 300 mg/kg. The settings on record: in vivo. A digest of the protocol:
as §1

The subject of data set [8] is Mycobacterium tuberculosis. Briefly: Antimycobacterial activity against Mycobacterium tuberculosis H37Rv at 6.25 ug/ml by broth microdilution assay. The data set is classed as functional. In outline: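 Single-concentration screen at 6.25 µg/mL against M. tuberculosis H37Rv (ATCC 27294), broth microdilution in BACTEC 12B medium. Read-out is % growth inhibition versus controls. At least 90% inhibition counted as active.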

On to `CO[C@H]1/C=C/O[C@@]2(C)Oc3c(C)c(O)c4c(O)c(c(/C=N/N5CCN(C)CC5)c(O)c4c3C2=O)NC(=O)/C(C)=C\C=C\[C@H](C)[C@H](O)[C@@H](C)[C@@H](O)[C@@H](C)[C@H](OC(C)=O)[C@@H]1C` [RIFAMPIN], for which, in data set [1], 0.07 µg/mL (≈ 0.0851 µM) was the least that counted as inhibitory (MIC).

Take `Cl.O=C1/C(=C/c2ccccc2)CNC/C1=C\c1ccccc1`: the Activity result in the data set with Mus musculus [2], with Mus musculus [5], with Mus musculus [6] and in the data set on Mus musculus [7] was “Non-toxic” throughout. In addition, at 12.5 µg/mL the inhibition in data set [3] was 99%. The logP (commonly a log measure of how a compound divides between an organic and an aqueous phase) in data set [4] is 5.7. Further, in data set [1], the MIC – broadly, the smallest concentration in the dilution series that meets the test's criterion for growth inhibition – was determined as 3.13 µg/mL.

`Cl.O=C1/C(=C/c2ccccc2)CN(C(=O)c2ccc(OCCN3CCCCC3)cc2)C/C1=C\c1ccccc1` returned a logP in data set [4] of 7.1. Besides, in data set [1], inhibition of growth (MIC) required 6.25 µg/mL. In addition, in data set [8], the inhibition (as a rule, the share of the control response that was lost under treatment) at 6.25 µg/mL worked out at 100%.

Take `CN(C)CCOc1ccc(C(=O)N2C/C(=C\c3ccc(Cl)cc3)C(=O)/C(=C/c3ccc(Cl)cc3)C2)cc1.Cl`: the Activity result in the data set on Mus musculus [2], with Mus musculus [5], in the data set on Mus musculus [6] and in the data set with Mus musculus [7] was “Non-toxic” throughout. In data set [4], the logP is on record as 7. Also, the lowest concentration to inhibit growth in data set [1] (MIC) was 1.56 µg/mL. The inhibition at 6.25 µg/mL in data set [8] was determined as 100%.

For `CCN(CC)CCOc1ccc(C(=O)N2C/C(=C\c3ccc(Cl)cc3)C(=O)/C(=C/c3ccc(Cl)cc3)C2)cc1.Cl`, the Activity result in the data set on Mus musculus [2], in the data set with Mus musculus [5], with Mus musculus [6] and in the data set with Mus musculus [7] was “Non-toxic” in each case. In data set [4], this compound came in with a logP of 8. The same compound registered an inhibition at 6.25 µg/mL in data set [8] of 37%.

Consider `Cc1ccc(/C=C2\CNC/C(=C\c3ccc(C)cc3)C2=O)cc1`, for which the Activity entry in the data set with Mus musculus [2], in the data set on Mus musculus [5], in the data set with Mus musculus [6] and in the data set with Mus musculus [7] was “Non-toxic” throughout. In addition, the logP in data set [4] is given as 6.6. Also, the inhibition at 6.25 µg/mL in data set [8] was found to be 0%.

Turning to `Cl.O=C1/C(=C/c2ccc([N+](=O)[O-])cc2)CN(C(=O)c2ccc(OCCN3CCOCC3)cc2)C/C1=C\c1ccc([N+](=O)[O-])cc1`, the Activity result in the data set with Mus musculus [2], in the data set with Mus musculus [5] and in the data set with Mus musculus [6] was “Non-toxic” in each case. The logP in data set [4] (read-out: logP) was 5. Also, in data set [1], inhibition of growth (MIC) required 6.25 µg/mL. The compound further gave an inhibition at 6.25 µg/mL in data set [8] of 100%.

On to `Cl.O=C1/C(=C/c2ccccc2)CN(C(=O)c2ccc(OCCN3CCOCC3)cc2)C/C1=C\c1ccccc1`, for which the Activity result with Mus musculus [2], in the data set on Mus musculus [5] and in the data set with Mus musculus [6] was “Non-toxic” throughout. Besides, in data set [4] (read-out: logP), the logP was 5.4. In data set [1], this compound returned an MIC of 6.25 µg/mL. This compound came in with an inhibition at 6.25 µg/mL in data set [8] of 100%.

As to `COc1ccc(C(=O)N2C/C(=C\c3ccc(Cl)cc3)C(=O)/C(=C/c3ccc(Cl)cc3)C2)cc1`, the Activity entry in the data set with Mus musculus [2], in the data set with Mus musculus [5] and with Mus musculus [7] was “Non-toxic” in each case. In addition, the logP in data set [4] (read-out: logP) is 6. Moreover, in data set [8], 6.25 µg/mL produced 47% inhibition.

With `Cl.O=C1/C(=C/c2ccc(Cl)cc2)CN(C(=O)c2ccc(OCCN3CCCCC3)cc2)C/C1=C\c1ccc(Cl)cc1`, the logP in data set [4] is listed as 8.1. Besides, the inhibition at 6.25 µg/mL in data set [8] came to 86%.

In the case of `Cl.O=C1/C(=C/c2ccc([N+](=O)[O-])cc2)CN(C(=O)c2ccc(OCCN3CCCCC3)cc2)C/C1=C\c1ccc([N+](=O)[O-])cc1`, the Activity entry in the data set with Mus musculus [2] was “Non-toxic”. For the same compound, in data set [4], the log partition coefficient (logP) was 6.6. In addition, in data set [1], the MIC is 3.13 µg/mL. The compound also displayed an inhibition at 6.25 µg/mL in data set [8] of 100%.

With `CCN(CC)CCOc1ccc(C(=O)O)cc1.Cl`, the Activity entry with Mus musculus [2], in the data set with Mus musculus [5], with Mus musculus [6] and in the data set with Mus musculus [7] was “Non-toxic” each time. Moreover, the log partition coefficient (logP) in data set [4] (read-out: logP) was determined as 2.9. Moreover, the inhibition at 6.25 µg/mL in data set [8] was determined as 12%.

`Cc1ccc(/C=C2\CN(C(=O)c3ccc(OCCN(C)C)cc3)C/C(=C\c3ccc(C)cc3)C2=O)cc1.Cl`: the Activity entry with Mus musculus [2], in the data set with Mus musculus [5] and in the data set on Mus musculus [7] was “Non-toxic” in each case. This compound also returned a logP in data set [4] of 6.8. The MIC in data set [1] came to 3.13 µg/mL. At 6.25 µg/mL the inhibition in data set [8] was 100%.

In the case of `CC[N+](C)(CC)CCOc1ccc(C(=O)N2C/C(=C\c3ccccc3)C(=O)/C(=C/c3ccccc3)C2)cc1.[I-]`, the Activity entry with Mus musculus [2], in the data set on Mus musculus [5], with Mus musculus [6] and with Mus musculus [7] was “Toxic” each time. Also, the logP in data set [4] (read-out: logP) stood at 2.2. Also, testing at 6.25 µg/mL in data set [8] gave an inhibition of 0%.

`CC[N+](C)(CC)CCOc1ccc(C(=O)N2C/C(=C\c3ccc(Cl)cc3)C(=O)/C(=C/c3ccc(Cl)cc3)C2)cc1.[I-]`: the Activity result with Mus musculus [2], with Mus musculus [5], with Mus musculus [6] and in the data set with Mus musculus [7] was “Non-toxic” throughout. In addition, the logP in data set [4] (read-out: logP) is 3.2. Further, the inhibition at 6.25 µg/mL in data set [8] came out at 23%.

With `Cc1ccc(/C=C2\CN(C(=O)c3ccc(OCCN4CCCCC4)cc3)C/C(=C\c3ccc(C)cc3)C2=O)cc1.Cl`, the Activity entry in the data set on Mus musculus [2], in the data set on Mus musculus [5] and with Mus musculus [7] was “Non-toxic” throughout. This compound also registered a logP in data set [4] of 8. In addition, the MIC in data set [1] was 3.13 µg/mL. In addition, the inhibition at 6.25 µg/mL in data set [8] turned out to be 100%.

As for `O=C1/C(=C/c2ccccc2)CN(C(=O)c2ccccc2)C/C1=C\c1ccccc1`, the log partition coefficient (logP) in data set [4] (read-out: logP) was determined as 5.5. This compound also gave an inhibition at 6.25 µg/mL in data set [8] of 0%.

Take `Cc1ccc(/C=C2\CN(C(=O)c3ccc(OCCN4CCOCC4)cc3)C/C(=C\c3ccc(C)cc3)C2=O)cc1.Cl`: the Activity result with Mus musculus [2], in the data set with Mus musculus [5], in the data set with Mus musculus [6] and in the data set with Mus musculus [7] was “Non-toxic” in each case. Also, in data set [4] (read-out: logP), the logP was found to be 6.3. The compound further came in with a minimal inhibitory concentration (MIC) in data set [1] of 0.78 µg/mL. The compound also yielded an inhibition at 6.25 µg/mL in data set [8] of 100%.

In the case of `CCN(CC)CCOc1ccc(C(=O)N2C/C(=C\c3ccc([N+](=O)[O-])cc3)C(=O)/C(=C/c3ccc([N+](=O)[O-])cc3)C2)cc1.Cl`, the logP in data set [4] is 6.5. In data set [8], this compound gave an inhibition at 6.25 µg/mL of 34%.

In the case of `CC[N+](C)(CC)CCOc1ccc(C(=O)N2C/C(=C\c3ccc(C)cc3)C(=O)/C(=C/c3ccc(C)cc3)C2)cc1.[I-]`, the Activity entry in the data set on Mus musculus [2] is given as “Non-toxic”; with Mus musculus [5], “Toxic”; in the data set with Mus musculus [6], “Non-toxic”. For the same compound, in data set [4] (read-out: logP), the log partition coefficient (logP) worked out at 3.1. Besides, in data set [8], 6.25 µg/mL produced 81% inhibition.

`CCN(CC)CCOc1ccc(C(=O)N2C/C(=C\c3ccc(C)cc3)C(=O)/C(=C/c3ccc(C)cc3)C2)cc1.Cl`: the Activity result with Mus musculus [2], in the data set on Mus musculus [5], in the data set with Mus musculus [6] and in the data set on Mus musculus [7] was “Non-toxic” in each case. Moreover, the logP in data set [4] is recorded as 7.9. This compound also returned an MIC in data set [1] of 3.13 µg/mL. Moreover, the inhibition at 6.25 µg/mL in data set [8] worked out at 100%.
